Test: Toxicity liver stage against HepG2, at 10uM
Assay type: cell-based
Design: test concentration 10 uM, cell line HepG2-A16-CD81EGFP
Conditions: human, HepG2-A16-CD81EGFP cells; read-out: INHIBITION
Method in brief: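 Uninfected HepG2-A16-CD81EGFP cells, 3 × 10^3 per well, 1536-well, plated on prespotted compound at 10 μM final, parasite-free screening media added to match infected plates; puromycin 10 μM positive, DMSO 0.5% negative; run in parallel with 48 h PbLuc assay at 37 °C, 5% CO2; viability by CellTiter-Glo luminescence, normalized to controls.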

SMILES	cytotoxicity at 10 µM
Cc1ccc(NC(=O)Nc2c[nH]c(=O)[nH]c2=O)c(Cl)c1	-4.28%
CN(Cc1cccc(C(F)(F)F)c1)Cc1nc(-c2cnccn2)no1	1.35%
F[C@@H]1CN(CC2CC2)C[C@@H]1OCc1nc2ccc(C(F)(F)F)cc2[nH]1	-6.22%
O=S(=O)(c1ccc(Cl)cc1)N1CCOC[C@H](Oc2cnccn2)C1	-2.57%
O=S(=O)(c1ccc(F)cc1)N1CCOC[C@H](Oc2cnccn2)C1	5.88%
CCOC(=O)c1nc(CC(=O)Nc2ccc3cc[nH]c3c2)no1	7.12%
Cc1nn(C)cc1CC(C#N)C(=O)Nc1cccc(O)c1 (centres undefined)	2.8%
CC(C)n1c(=O)c2ccccc2n(CCN2CCCCC2)c1=O	-16.6%
COc1cccc(C(=O)Nc2n[nH]c(C3CCCO3)n2)c1 (centres undefined)	6%
COc1ncccc1C(=O)NCCn1nc(C)ccc1=O	-7.69%
Cc1cc(C)n(CC(=O)NCc2ccccn2)n1	3.86%
COc1nn(C)cc1C(=O)NCC(=O)Nc1cccnc1	-8.75%
CCCc1nnsc1C(=O)NCC1CCN(C(=O)c2ccncc2)CC1	16.2%
O=C(CN1C(=O)CCC1=O)N1Cc2cncnc2C1	-8.33%
CN1CCN(Cc2cccnc2)C(=O)C12CCN(S(C)(=O)=O)CC2	0.611%
CC(C)CC(=O)N1CCCC2(CC(C(=O)Nc3ccccc3)=NO2)C1 (centres undefined)	1.46%
O=C(c1cscn1)N1C[C@H](OCc2cccnc2)[C@H]2COC[C@H]21	-2.07%
Cc1ccnc(OC[C@]23COC[C@H]2CN(C(=O)C2=CCCCC2)C3)n1	0.325%
CCS(=O)(=O)N1C[C@H]2CN(Cc3cccc(F)c3)C(=O)[C@H]2C1	0.442%
CN(C)c1ncc(-c2cc(C(=O)N3CCCC3)n(CC3CC3)c2)cn1	-0.376%
COCC(=O)N1CC[C@H]2N(C)CC[C@@]2(C(=O)Nc2ccccc2)CC1	3.48%
CCCC(=O)N1CCC2(CC1)CC(NC(C)=O)c1ccccc1O2 (centres undefined)	5.08%

SMILES	cytotoxicity at 10 µM
c1nc(N2CCCC2)cnc1C1CCNCC1	-3.87%
CC(C)C(NC(=O)C1CC1)c1cc(O)nc(-c2cccnc2)n1 (centres undefined)	5.18%
Cc1nn(CCC(=O)NC2CCCOC2)c(C)c1C (centres undefined)	2.06%
CC(C)(C)C(=O)N1CCC(c2cnc(-c3cn[nH]c3)cn2)CC1	1.16%
CCc1nc(-c2cncnc2C2CCNC2)no1 (centres undefined)	1.45%
c1cncc(CN2CCC(c3csc4nccn34)CC2)c1	2.9%
CO[C@H]1CN(S(=O)(=O)c2ccccc2F)C[C@@]12CCCO2	-3.08%
CCC(=O)c1ccc(OCC(=O)NCC2CCCO2)cc1 (centres undefined)	-52.1%
CN(Cc1ccc(F)cc1)C(=O)c1ccoc1CN1CCNC(=O)C1	-3.57%
CNC(=O)CN(C)S(=O)(=O)c1c(Br)cc2[nH]c(=O)oc2c1Cl	1.36%
O=C(CCNC(=O)C1=Cc2ccccc2OC1)Nc1cccnc1	-0.956%
CN(CC(=O)N(C)C(c1ccc(Cl)cc1)c1cccnc1)C1CC1 (centres undefined)	10.9%
O=C1OCCC1N1CCN(c2cnccn2)CC1 (centres undefined)	-0.0916%
COC(=O)c1ccc(Cn2cccc(C(F)(F)F)c2=O)s1	-8.03%
O=C1CCN(C(=O)NCc2cccc(Oc3ccccc3)c2)CCN1	4.11%
COc1ccc(C(=O)N(C2CC2)C2CC(=O)NC2=O)cc1 (centres undefined)	-10.7%
CC(C)N1CC(C(=O)NC(C)(C)CNC(=O)OC(C)(C)C)CC1=O (centres undefined)	-9.96%
CC(C)(C)S(=O)(=O)CCNC(=O)NCCCc1cccc(F)c1	17%
COC(=O)c1cccc(S(=O)(=O)N2CSCC2C(=O)N(C)C2CC2)c1 (centres undefined)	5.15%
CC(=O)NCCC(=O)Nc1cccc(N2CCN(CC3CC3)CC2)c1	-5.62%
COC(=O)COc1cc(NCc2c(C)noc2C)c(Cl)cc1C	3.2%
O=C(COc1ccccc1)NCC1CC1	7.76%

SMILES	cytotoxicity at 10 µM
Cc1ccc(S(=O)(=O)NC(=O)CCc2cscn2)cc1Cl	8.9%
COC(C)(C)CNC(=O)N(C)Cc1nc(-c2ccccc2)c[nH]1	8.07%
CNC(=O)c1cccc(CCNC(=O)N2CCc3ccccc3C2)c1	6.72%
Cc1ccc(CNc2ccc(C(=O)N3CCNC(=O)C3)cn2)cc1	4.64%
Cc1ccc(S(=O)(=O)N2CCn3nc(C)nc3C2)c(Cl)c1	5.09%
CC1(CCNC(=O)NCc2ccsc2)OCCO1	-6.21%
CCOCCN(C)C(=O)Nc1cccc2c1CCN(CC)C2	-49.3%
NC(=O)c1ccc(S(=O)(=O)NCCc2ccccn2)cc1	-16%
Cc1nnc(NC(=O)NCCCN2CCC(C(N)=O)CC2)s1	5.61%
O=C(c1ncoc1-c1ccco1)N1CCCN(c2ncccn2)CC1	2.7%
Cn1ncnc1NS(=O)(=O)c1ccc(F)cc1Cl	5.73%
O=C(Nc1ccc(F)cc1)C1CSCN1 (centres undefined)	-2.76%
CCOC(=O)Cn1ccc2cc(NC(=O)N3CCSCC3)ccc21	9.68%
CN(CCn1cccn1)c1cc(C(F)(F)F)nc(-c2cccnc2)n1	-3.63%
CCCn1nc(-c2nc(C3CC3)no2)ccc1=O	1.77%
CN(C)Cc1nc(-n2cnc(C(=O)NC3CCCC3)c2)n2ccccc12	7.75%
Cc1ccn2c(F)c(C(=O)N3CCC4(CCCN(C)C4=O)C3)nc2c1 (centres undefined)	2.51%
c1ccc(C(CNc2ncccn2)N2CCOCC2)nc1 (centres undefined)	-47.5%
COCCN(C)C[C@@H]1CN(C(=O)c2cccc(C#N)c2)C[C@@H]1CO	14.5%
CCn1ccnc1CN1CCCC(CO)(CCCc2ccccc2)C1 (centres undefined)	-4.84%
CCOC(=O)CNC(=O)N1CCCC(CNC(=O)c2ccco2)C1 (centres undefined)	-10.9%
CCN1CCCC(C)(C(=O)NCCc2nnc(C)[nH]2)C1 (centres undefined)	1.1%

SMILES	cytotoxicity at 10 µM
CCC(Cn1ccc2[nH]c(=O)c(C#N)cc2c1=O)OC (centres undefined)	2.33%
COCCC1(C(=O)O)CCCN(Cc2ccccc2OCCO)C1 (centres undefined)	-40.9%
CC(C)(C)CN1CCN(CC2CC2)C(CCO)C1 (centres undefined)	-2.42%
Cc1ccc(CN2CCN(CC(=O)N(C)C)[C@@H]3CS(=O)(=O)C[C@@H]32)cc1C	1.18%
CCN1CCN(S(=O)(=O)N2CCCCCC2)[C@H]2CS(=O)(=O)C[C@H]21	1.58%
Cc1ccnc(NCCCN2CCc3ccccc32)n1	0.979%
COc1ccc(C(=O)N2C[C@@H](C(=O)O)[C@H](c3ccccc3C)C2)c(O)c1	-4.31%
Cc1csc(CCCNC(=O)[C@H]2CNC[C@@H](C(=O)N3CCCC3)C2)n1	-15.9%
O=C(CCC1CC1)N1C[C@@H](CN2CCCC2)[C@@H](CO)C1	-4.43%
Cc1cc(C(=O)O)cc(S(=O)(=O)Nc2ccc3c(c2)OCCCO3)c1C	-4.72%
Cc1cc(C)n(CC2CCCN2CCCS(C)(=O)=O)n1 (centres undefined)	-3.48%
Cc1cc(CN2CCCC(Cn3cncn3)C2)no1 (centres undefined)	-2.12%
O=C(c1nccc2ccccc12)N1CCCCC1Cn1cccn1 (centres undefined)	-4.31%
Cc1cc(C)n(CC2CCCN2C(=O)c2ccnc(N(C)C)c2)n1 (centres undefined)	-16.8%
CN(C(=O)c1ccc(Cl)cc1)C1CCN(c2ccccn2)CC1	-21%
Cc1ccccc1CCNC(=O)N1CCCC(c2nncn2C)C1 (centres undefined)	-29.8%
CCCOc1cccc(NS(=O)(=O)c2cc(C(=O)O)cs2)c1	1.09%
Cc1cc(CNc2ccc(C(=O)N3CCCC(C)C3)cc2C)no1 (centres undefined)	-3.92%
CCOc1ccc(Cl)c(C(=O)N2CCN(CCO)CC2)n1	-5.15%
CC(=O)NCCNC(=O)c1sc(-c2ccc(C)cc2C)nc1C	-7.62%
Cc1ccc(NC2CCN(C(=O)Cn3nc(C)cc3C)CC2)nn1	-1.81%
Cc1oc(C)c(C(=O)NCc2ccccc2S(=O)(=O)N(C)C)c1C	1.97%

SMILES	cytotoxicity at 10 µM
COCCOc1ccc(NC(=O)C2CC(=O)N(C)C2)cn1 (centres undefined)	-5.31%
CN(CCNC(=O)c1scnc1Cl)c1ccccc1	6.88%
CC(C)c1nnc2n1CCN(C(=O)c1ccc(OCC(N)=O)cc1)C2	-4.84%
O=C1CCC2(CCC(NC3CCOC3)CC2)N1Cc1ccncc1 (centres undefined)	3.61%
Cc1ccc(C(=O)N2CCC3(CC2)COC(COc2cccnc2)C3)o1 (centres undefined)	-3.16%
c1cncc(-c2ncnc3c2CCN(Cc2ccsc2)CC3)c1	8.74%
O=C(Cc1ccccc1)N1CC[C@H]2[C@@H]1CCC(=O)N2Cc1ccncc1	3.07%
CN(C)CCN1C[C@@H]2CN(C(=O)c3ccsc3)C[C@@H]2C1=O	-7.79%
Cn1cc(C(=O)N[C@@H]2CN(Cc3cccnc3)[C@@H]3CCCO[C@@H]32)cn1	1.18%
Cn1ccnc1CN1CCC2(CC1)CC(Oc1cccnc1)C2	-20.7%
O=C(c1ccco1)N1CCOCC2(C1)CN(c1cccnc1)C(=O)CO2 (centres undefined)	5.88%
O=C(N1CCCC1)N1CCC[C@]2(C[C@@H](Oc3ncccc3F)CO2)C1	-0.269%
CN(C)Cc1cncc2c1CCN(C1CCOCC1)C2	11.1%
CN(C)[C@@H]1CN(C(=O)Cc2cccc(F)c2)[C@@H]2CCCO[C@H]12	1.37%
CN(C)[C@@H]1CCN(C(=O)Cc2ccc(F)cc2)[C@H]1Cc1cnn(C)c1	4.58%
O=C(Cc1ccccn1)NCC1OCCc2cn(CC3CC3)nc21 (centres undefined)	7.51%
Cn1ccc(C(=O)N2C[C@H]3CCC[C@@]3(COCc3cccnc3)C2)n1	6.87%
CC(C)CC(=O)N1C[C@@H]2CCN(c3cnccn3)C[C@@H]2C1	3.44%
CC1(C)CC(n2cc3nc(N)[nH]cc-3c2=O)CC(C)(C)N1	-12.8%
CC(C)=CCN1C[C@@H]2CC[C@H]1CN(C(=O)c1c[nH]c(=O)c(Cl)c1)C2	-14.5%
O=c1occ(CN2CCOCC2)c(O)c1CN1CCOCC1	-12.1%

From ChEMBL document CHEMBL4513216, “Probing the Open Global Health Chemical Diversity Library for Multistage-Active Starting Points for Next-Generation Antimalarials” (ACS Infect Dis, 2020)
